Measured values published in ChEMBL document CHEMBL1133253, “Improved antibacterial activities of coumarin antibiotics bearing 5',5'-dialkylnoviose: biological activity of RU79115” (Bioorg Med Chem Lett, 2000).
≈ marks a conversion by molar mass, not a printed value.

Legend:
Enterococcus [1] = experiment: Minimum inhibitory concentration evaluated against enterococci species resistant to vancomycin [65]*; format: functional
Enterococcus [2] = experiment: Minimum inhibitory concentration evaluated against enterococci species resistant to vancomycin and teicoplanin [17]*; format: functional
Enterococcus [3] = experiment: Minimum inhibitory concentration evaluated against enterococci species susceptible to vancomycin [26]*; format: functional
Enterococcus [4] = experiment: In vitro anti-enterococcal activity against enterococci species resistant to vancomycin [65]* expressed as geometric mean; format: functional
Enterococcus [5] = experiment: In vitro anti-enterococcal activity against enterococci species resistant to vancomycin and teicoplanin [17]* expressed as geometric mean; format: functional
Enterococcus [6] = experiment: In vitro anti-enterococcal activity against enterococci species susceptible to vancomycin [26]* expressed as geometric mean; format: functional
Mus musculus [7] = experiment: Minimum inhibitory concentration of the subcutaneously administered compound evaluated against Staphylococcus aureus HT-18 strain in mice; format: functional
Mus musculus [8] = experiment: Minimum inhibitory concentration of the subcutaneously administered compound evaluated against […] A1UC1 strain in mice; format: functional
Mus musculus [9] = experiment: Minimum inhibitory concentration of the subcutaneously administered compound evaluated against vancomycin resistant Enterococci faecium D3AP9 strain in mice; format: functional
Mus musculus [10] = experiment: Minimum inhibitory concentration of the subcutaneously administered compound evaluated against Enterococci faecalis D2HT6 strain in mice; format: functional
Mus musculus [11] = experiment: Minimum inhibitory concentration of the subcutaneously administered compound evaluated against Enterococci faecium D3HT7 strain in mice; format: functional
Mus musculus [12] = experiment: Minimum inhibitory concentration of the subcutaneously administered compound evaluated against […] B1HT3 strain in mice; format: functional
Mus musculus [13] = experiment: Minimum inhibitory concentration of the subcutaneously administered compound evaluated against Staphylococcus aureus GR56 strain resistant to oxacillin in mice; format: functional
Mus musculus [14] = experiment: Minimum inhibitory concentration of the subcutaneously administered compound evaluated against vancomycin resistant Enterococci faecium D3HM4 strain in mice; format: functional
Mus musculus [15] = experiment: Minimum inhibitory concentration of the subcutaneously administered compound evaluated against vancomycin resistant Enterococci faecium D3HT12 strain in mice; format: functional
Mus musculus [16] = experiment: Protective dose of subcutaneously administered compound against intraperitoneally-induced septicaemia model ([…] B1HT3 strain) in murine; format: functional; conditions: sc, read-out: PD50
Method in brief: (§1)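 Murine septicaemia was induced by intraperitoneal infection, and the compound was given subcutaneously. PD50 was derived by probit analysis.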

Mus musculus [17] = experiment: Protective dose of subcutaneously administered compound against intraperitoneally-induced septicaemia model (Staphylococcus aureus GR56 strain resistant to oxacillin) in murine; format: functional; conditions: sc, read-out: PD50; method in brief: as §1
Mus musculus [18] = experiment: Protective dose of subcutaneously administered compound against intraperitoneally-induced septicaemia model (Staphylococcus aureus HT18) in murine; format: functional; conditions: sc, read-out: PD50; method in brief: as §1
pneumococci = experiment: In vitro anti-streptococcal activity against pneumococci resistant to penicillin [29]* expressed as geometric mean; format: functional
[19] = Minimum inhibitory concentration evaluated against pneumococci resistant to penicillin [29]*; format: functional
Staphylococcus sp. [20] = experiment: Minimum inhibitory concentration evaluated against Staphylococcus species [91]*; format: functional
Method in brief: (§2)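 Two-fold agar dilution MIC, in µg/mL, against Staphylococcus panels grouped by resistance phenotype (oxacillin and/or ofloxacin resistant). Per-panel values are reported as the geometric mean and MIC90 across strains; the strain count per panel is given in brackets.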

Staphylococcus sp. [21] = experiment: Minimum inhibitory concentration evaluated against Staphylococcus species resistant to ofloxacin [59]*; format: functional; method in brief: as §2
Staphylococcus sp. [22] = experiment: Minimum inhibitory concentration evaluated against Staphylococcus species resistant to oxacillin [66]*; format: functional; method in brief: as §2
Staphylococcus sp. [23] = experiment: Minimum inhibitory concentration evaluated against Staphylococcus species resistant to oxacillin and ofloxacin [47]*; format: functional; method in brief: as §2
Streptococcus sp. [24] = experiment: In vitro anti-streptococcal activity against Streptococci species (viridans) [25]* expressed as geometric mean; format: functional
Streptococcus sp. [25] = experiment: In vitro anti-streptococcal activity against Streptococci species [38]* expressed as geometric mean; format: functional
Streptococcus sp. [26] = experiment: Minimum inhibitory concentration evaluated against Streptococci species (viridans) [25]*; format: functional
Streptococcus sp. [27] = experiment: Minimum inhibitory concentration evaluated against Streptococci species [38]*; format: functional
Staphylococcus sp. [28] = experiment: In vitro anti-staphylococcal activity against Staphylococcus species resistant to ofloxacin [59]* expressed as geometric mean; format: functional; method in brief: as §2
Staphylococcus sp. [29] = experiment: In vitro anti-staphylococcal activity against Staphylococcus species resistant to oxacillin [66]* expressed as geometric mean; format: functional; method in brief: as §2
Staphylococcus sp. [30] = experiment: In vitro anti-staphylococcal activity against Staphylococcus species resistant to oxacillin and ofloxacin[47]* expressed as geometric mean; format: functional; method in brief: as §2
Mus musculus [31] = experiment: Protective dose of subcutaneously administered compound against intraperitoneally-induced septicaemia model (vancomycin resistant Enterococci faecium D3HT12 strain ) in murine; format: functional; conditions: sc, read-out: PD50; method in brief: as §1
Mus musculus [32] = experiment: Protective dose of subcutaneously administered compound against intraperitoneally-induced septicaemia model (Enterococci faecalis D2HT6 strain) in murine; format: functional; conditions: sc, read-out: PD50; method in brief: as §1
Mus musculus [33] = experiment: Protective dose of subcutaneously administered compound against intraperitoneally-induced septicaemia model (Enterococci faecium D3HT7 strain ) in murine; format: functional; conditions: sc, read-out: PD50; method in brief: as §1
Mus musculus [34] = experiment: Protective dose of subcutaneously administered compound against intraperitoneally-induced septicaemia model ([…] A1UC1 strain) in murine; format: functional; conditions: sc, read-out: PD50; method in brief: as §1
Mus musculus [35] = experiment: Protective dose of subcutaneously administered compound against intraperitoneally-induced septicaemia model (vancomycin resistant Enterococci faecium D3AP9 strain ) in murine; format: functional; conditions: sc, read-out: PD50; method in brief: as §1
Mus musculus [36] = experiment: Protective dose of subcutaneously administered compound against intraperitoneally-induced septicaemia model (vancomycin resistant Enterococci faecium D3HM3 strain ) in murine; format: functional; conditions: sc, read-out: PD50; method in brief: as §1
Mus musculus [37] = experiment: Protective dose of subcutaneously administered compound against intraperitoneally-induced septicaemia model (vancomycin resistant Enterococci faecium D3HM4 strain ) in murine; format: functional; conditions: sc, read-out: PD50; method in brief: as §1
Staphylococcus sp. [38] = experiment: In vitro anti-staphylococcal activity against Staphylococcus species [91]* expressed as geometric mean; format: functional
Method in brief: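 Two-fold agar-dilution MICs (µg/mL) were run on a panel of staphylococcal isolates and summarised as the geometric mean across strains.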

Mus musculus [39] = experiment: Minimum inhibitory concentration of the subcutaneously administered compound evaluated against Staphylococcus aureus HT-18 strain in mice (SC); format: functional
Mus musculus [40] = experiment: Minimum inhibitory concentration of the subcutaneously administered compound evaluated against Enterococci faecium D3HT7 strain in mice (po); format: functional
Mus musculus [41] = experiment: Minimum inhibitory concentration of the subcutaneously administered compound evaluated against Streptococcus pyogenes A1UC1 strain in mice (po); format: functional
Mus musculus [42] = experiment: Minimum inhibitory concentration of the subcutaneously administered compound evaluated against […] B1HT3 strain in mice (po); format: functional
Mus musculus [43] = experiment: Minimum inhibitory concentration of the subcutaneously administered compound evaluated against vancomycin resistant Enterococci faecium D3HM4 strain in mice (po); format: functional
Mus musculus [44] = experiment: Minimum inhibitory concentration of the subcutaneously administered compound evaluated against vancomycin resistant Enterococci faecium D3HT12 strain in mice (po); format: functional
Mus musculus [45] = experiment: Protective dose of subcutaneously administered compound against intraperitoneally-induced septicaemia model (Streptococcus pyogenes A1UC1 strain) in murine; format: functional; conditions: sc, read-out: PD50; method in brief: as §1
Mus musculus [46] = experiment: Minimum inhibitory concentration of the subcutaneously administered compound evaluated against vancomycin resistant Enterococci faecium D3AP9 strain in mice (po); format: functional
Mus musculus [47] = experiment: Minimum inhibitory concentration of the subcutaneously administered compound evaluated against vancomycin resistant Enterococci faecium D3HM3 strain in mice (po); format: functional
Mus musculus [48] = experiment: Minimum inhibitory concentration of the subcutaneously administered compound evaluated against Staphylococcus aureus GR56 strain resistant to oxacillin in mice (sc)

SMILES | MIC90 (Enterococcus [1]) [µg/mL] | MIC90 (Enterococcus [2]) [µg/mL] | MIC90 (Enterococcus [3]) [µg/mL] | GM (Enterococcus [4]) | GM (Enterococcus [5]) | GM (Enterococcus [6]) | MIC (Mus musculus [10]) [µg/mL] | ED50 (Mus musculus [16]) [mg/kg] | ED50 (Mus musculus [17]) [mg/kg] | ED50 (Mus musculus [18]) [mg/kg] | GM (pneumococci) | MIC90 [19] [µg/mL] | MIC90 (Staphylococcus sp. [20]) [µg/mL] | MIC90 (Staphylococcus sp. [21]) [µg/mL] | MIC90 (Staphylococcus sp. [22]) [µg/mL] | MIC90 (Staphylococcus sp. [23]) [µg/mL] | GM (Streptococcus sp. [24]) | GM (Streptococcus sp. [25]) | MIC90 (Streptococcus sp. [26]) [µg/mL] | MIC90 (Streptococcus sp. [27]) [µg/mL] | further results
CC(=O)NC[C@H]1CN(c2ccc(N3CCN(C(=O)CO)CC3)c(F)c2)C(=O)O1 [EPEREZOLID] | 1.2 (≈ 3.04 µM) | 1.2 (≈ 3.04 µM) | 0.6 (≈ 1.52 µM) | 0.72 | 0.43 | 0.51 | 0.6 (≈ 1.52 µM) | > 50 | 5 | 20 | 0.25 | 0.3 (≈ 0.761 µM) | 1.2 (≈ 3.04 µM) | 1.2 (≈ 3.04 µM) | 1.2 (≈ 3.04 µM) | 1.2 (≈ 3.04 µM) | 0.39 | 0.52 | 1.2 (≈ 3.04 µM) | 0.6 (≈ 1.52 µM) | MIC (Mus musculus [7]): 0.6 µg/mL (≈ 1.52 µM); MIC (Mus musculus [8]): < 0.15 µg/mL; MIC (Mus musculus [9]): 1.2 µg/mL (≈ 3.04 µM); MIC (Mus musculus [11]): 0.6 µg/mL (≈ 1.52 µM); MIC (Mus musculus [12]): 0.6 µg/mL (≈ 1.52 µM); MIC (Mus musculus [13]): 1.2 µg/mL (≈ 3.04 µM); MIC (Mus musculus [14]): 0.3 µg/mL (≈ 0.761 µM); MIC (Mus musculus [15]): 0.3 µg/mL (≈ 0.761 µM); GM (Staphylococcus sp. [28]): 0.71; GM (Staphylococcus sp. [29]): 0.73; GM (Staphylococcus sp. [30]): 0.72; ED50 (Mus musculus [31]): 1.5 mg/kg; ED50 (Mus musculus [32]): 6.4 mg/kg; ED50 (Mus musculus [33]): 3 mg/kg; ED50 (Mus musculus [34]): 22.8 mg/kg; ED50 (Mus musculus [35]): 8.7 mg/kg; ED50 (Mus musculus [36]): 2.8 mg/kg; ED50 (Mus musculus [37]): 27.2 mg/kg; GM (Staphylococcus sp. [38]): 0.74
CN[C@H](CC(C)C)C(=O)N[C@H]1C(=O)N[C@@H](CC(N)=O)C(=O)N[C@H]2C(=O)N[C@H]3C(=O)N[C@H](C(=O)N[C@H](C(=O)O)c4cc(O)cc(O)c4-c4cc3ccc4O)[C@H](O)c3ccc(c(Cl)c3)Oc3cc2cc(c3O[C@@H]2O[C@H](CO)[C@@H](O)[C@H](O)[C@H]2O[C@H]2C[C@](C)(N)[C@H](O)[C@H](C)O2)Oc2ccc(cc2Cl)[C@H]1O [VANCOMYCIN] | > 20 | > 20 | 0.6 (≈ 0.414 µM) | 23.7 | 36.9 | 0.75 | 2.5 (≈ 1.73 µM) | 17.2 | 4 | 7.8 | 0.24 | 0.3 (≈ 0.207 µM) | 2.5 (≈ 1.73 µM) | 2.5 (≈ 1.73 µM) | 2.5 (≈ 1.73 µM) | 2.5 (≈ 1.73 µM) | 0.4 | 0.35 | 0.6 (≈ 0.414 µM) | 0.6 (≈ 0.414 µM) | MIC (Mus musculus [39]): 1.2 µg/mL (≈ 0.828 µM); MIC (Mus musculus [40]): 2.5 µg/mL (≈ 1.73 µM); MIC (Mus musculus [41]): 0.6 µg/mL (≈ 0.414 µM); MIC (Mus musculus [42]): 0.3 µg/mL (≈ 0.207 µM); MIC (Mus musculus [43]): > 40 µg/mL; MIC (Mus musculus [44]): > 40 µg/mL; ED50 (Mus musculus [45]): < 1.5 mg/kg; ED50 (Mus musculus [31]): > 50 mg/kg; ED50 (Mus musculus [32]): 16.7 mg/kg; ED50 (Mus musculus [33]): 8.7 mg/kg; ED50 (Mus musculus [35]): > 50 mg/kg; ED50 (Mus musculus [36]): > 50 mg/kg; ED50 (Mus musculus [37]): > 50 mg/kg; MIC (Mus musculus [46]): > 40 µg/mL; MIC (Mus musculus [47]): > 40 µg/mL; MIC (Mus musculus [48]): 1.2 µg/mL (≈ 0.828 µM)
